According to ChEMBL document CHEMBL3526142, “Biotransformation of a novel antimitotic agent, I-387, by mouse, rat, dog, monkey, and human liver microsomes and in vivo pharmacokinetics in mice” (Drug Metab Dispos, 2011):

Tests used:
[1] = Tmax in ICR mouse at 5 mg/kg, ip by LC-MS/MS analysis; assay type: ADME, organism-based; parameters: dose 5 mg/kg, route intraperitoneal; details: in vivo
Summary of the method: (§1)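 Male ICR mice (20–25 g) given the compound intraperitoneally or by gavage in 10% DMSO/PEG300. Three to four mice were sacrificed per time point and plasma collected from the vena cava. Plasma was precipitated with acetonitrile containing internal standard and analysed by LC-MS/MS. Noncompartmental analysis of mean concentration-time data: terminal t1/2 = ln2/λz; Tmax by inspection; n = 3/dose group.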

[2] = Cmax in ICR mouse at 15 mg/kg, ip by LC-MS/MS analysis; assay type: ADME, organism-based; parameters: dose 15 mg/kg, route intraperitoneal; details: in vivo
Summary of the method: (§2)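 Male ICR mice (5–6 weeks, 20–25 g), single doses of 1, 5 or 15 mg/kg in 10% DMSO/PEG300, given iv by tail vein, ip, or orally by gavage. Three to four mice per time point, euthanized under isoflurane, blood drawn from posterior vena cava. Plasma protein precipitated with acetonitrile containing internal standard, then LC-MS/MS (MRM m/z 388.2→192). Noncompartmental analysis of mean concentration-time data, AUCinf by trapezoidal rule with extrapolation, CL = dose/AUCinf, Cmax read from the curve. F = (AUCnon-iv × dose iv)/(AUCiv × dose non-iv). n = 3 per dose group.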

[3] = AUC (infinity) in ICR mouse at 15 mg/kg, ip by LC-MS/MS analysis; assay type: ADME, organism-based; parameters: time infinity, dose 15 mg/kg, route intraperitoneal; details: plasma; summary of the method: as §2
[4] = Cmax in ICR mouse at 1 mg/kg, po via gavage by LC-MS/MS analysis; assay type: ADME, organism-based; parameters: dose 1 mg/kg, route oral; details: in vivo; summary of the method: as §2
[5] = Tmax in ICR mouse at 1 mg/kg, po by LC-MS/MS analysis; assay type: ADME, organism-based; parameters: dose 1 mg/kg, route oral; details: in vivo
Summary of the method: (§3)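 Male ICR mice (5–6 weeks, 20–25 g) dosed by gavage in 10% DMSO in PEG300. Three to four mice per time point were euthanized under isoflurane and blood taken from the posterior vena cava. Plasma was acetonitrile-precipitated and analysed by LC-MS/MS (MRM m/z 388.2→192). Tmax read by visual inspection. F = (AUC_oral × dose_iv)/(AUC_iv × dose_oral), with AUC_inf by trapezoidal rule; n = 3/dose group.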

[6] = AUC (infinity) in ICR mouse at 1 mg/kg, po via gavage by LC-MS/MS analysis; assay type: ADME, organism-based; parameters: time infinity, dose 1 mg/kg, route oral; details: plasma; summary of the method: as §2
[7] = Oral bioavailability in ICR mouse at 5 mg/kg via gavage after 30 mins by LC-MS/MS analysis; assay type: ADME, organism-based; details: in vivo; summary of the method: as §3
[8] = Tmax in ICR mouse at 15 mg/kg, po by LC-MS/MS analysis; assay type: ADME, organism-based; parameters: dose 15 mg/kg, route oral; details: in vivo; summary of the method: as §3
[9] = AUC (infinity) in ICR mouse at 15 mg/kg, po via gavage by LC-MS/MS analysis; assay type: ADME, organism-based; parameters: time infinity, dose 15 mg/kg, route oral; details: plasma; summary of the method: as §2
[10] = Oral bioavailability in ICR mouse at 15 mg/kg via gavage after 30 mins by LC-MS/MS analysis; assay type: ADME, organism-based; details: in vivo; summary of the method: as §3
[11] = Metabolic stability in mouse liver microsomes assessed as half life during phase 1 at 0.5 uM by LC-MS/MS analysis in presence of 3 mM NADPH and absence of UDPGA; assay type: ADME; details: read-out: alphat1/2
Summary of the method: (§4)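 Pooled liver microsomes at 1 mg/ml protein with 3 mM NADPH, 0.5 μM substrate in 65 mM potassium phosphate pH 7.4, 1% methanol, 37°C. Incubations stopped at 10, 20, 30, 60 and 90 min with ice-cold acetonitrile plus internal standard, then LC-MS/MS of parent remaining relative to time 0. Half-life from a two-parameter single exponential decay fit; n = 2 to 3.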

[12] = Metabolic stability in monkey liver microsomes assessed as half life during phase 1 at 0.5 uM by LC-MS/MS analysis in presence of 3 mM NADPH and absence of UDPGA; assay type: ADME, Macaca mulatta; details: rhesus monkey, read-out: alphat1/2; summary of the method: as §4
[13] = Metabolic stability in mouse liver microsomes assessed as half life during phase 1 and 2 at 0.5 uM by LC-MS/MS analysis in presence of 3 mM NADPH and […] UDPGA; assay type: ADME; details: read-out: alphat1/2
[14] = Metabolic stability in monkey liver microsomes assessed as half life during phase 1 and 2 at 0.5 uM by LC-MS/MS analysis in presence of 3 mM NADPH and […] UDPGA; assay type: ADME, Macaca mulatta; details: rhesus monkey, read-out: alphat1/2
[15] = Drug level in monkey liver microsomes assessed as compound retention time treated with 0.5 uM I-387 after 2 hrs by LC-MS/MS analysis; assay type: ADME, Macaca mulatta; details: rhesus monkey
Summary of the method: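 Pooled liver microsomes (1 mg/ml protein) incubated with 0.5 µM substrate and 3 mM NADPH in 65 mM potassium phosphate, pH 7.4, 1% methanol, at 37°C for 2 h. Stopped with ice-cold acetonitrile containing internal standard, centrifuged. Supernatant analysed by LC-MS/MS on a C18 column, 15-min gradient, with product ion scans for metabolite identification.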

[16] = Antitumor activity against human PC3 cells xenografted in nu/nu mouse assessed as decrease in tumor growth at 10 mg/kg, ip 2 days per week for weeks; assay type: functional; details: PC-3, ip, 48 h, route intraperitoneal
[17] = Antitumor activity against human MESSA/DX5 cells xenografted in nu/nu mouse assessed as decrease in tumor growth at 10 mg/kg, ip 2 days per week for weeks; assay type: functional; details: MES-SA/Dx5, ip, 48 h, route intraperitoneal
[18] = Plasma concentration in ICR mouse at 15 mg/kg, ip measured for 30 hrs by LC-MS/MS analysis; assay type: ADME, organism-based; parameters: dose 15 mg/kg, route intraperitoneal
Summary of the method: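 Male ICR mice given 15 mg/kg intraperitoneally in 10% DMSO/PEG300. Plasma from 3–4 mice per time point was collected via the posterior vena cava, protein-precipitated with acetonitrile plus internal standard, and quantified by LC-MS/MS (MRM m/z 388.2→192).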

[19] = Terminal half life in ICR mouse at 1 mg/kg, iv by LC-MS/MS analysis; assay type: ADME, organism-based; parameters: dose 1 mg/kg, route intravenous; details: in vivo, read-out: beta t1/2 (converted)
Summary of the method: (§5)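 Tail-vein injection in male ICR mice (5–6 weeks), vehicle 10% DMSO in PEG300. Serial terminal sampling of 3–4 mice per time point, with posterior vena cava blood. Plasma was acetonitrile-precipitated and measured by LC-MS/MS. Noncompartmental analysis of mean data: t1/2 = ln2/λz, CL = dose/AUC_inf, Vd_ss = CL × MRT_inf; n = 3/dose group.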

[20] = Terminal half life in ICR mouse at 5 mg/kg, iv by LC-MS/MS analysis; assay type: ADME, organism-based; parameters: dose 5 mg/kg, route intravenous; details: in vivo, read-out: beta t1/2 (converted); summary of the method: as §5
[21] = AUC (infinity) in ICR mouse at 5 mg/kg, iv by LC-MS/MS analysis; assay type: ADME, organism-based; parameters: time infinity, dose 5 mg/kg, route intravenous; details: plasma; summary of the method: as §2
[22] = Volume of distribution at steady state in ICR mouse at 5 mg/kg, iv by LC-MS/MS analysis; assay type: ADME, organism-based; parameters: dose 5 mg/kg, route intravenous; details: in vivo, read-out: Vdss; summary of the method: as §5
[23] = AUC (infinity) in ICR mouse at 15 mg/kg, iv by LC-MS/MS analysis; assay type: ADME, organism-based; parameters: time infinity, dose 15 mg/kg, route intravenous; details: plasma; summary of the method: as §2
[24] = Clearance in ICR mouse at 15 mg/kg, iv by LC-MS/MS analysis; assay type: ADME, organism-based; parameters: dose 15 mg/kg, route intravenous; details: in vivo; summary of the method: as §2
[25] = Terminal half life in ICR mouse at 1 mg/kg, ip by LC-MS/MS analysis; assay type: ADME, organism-based; parameters: dose 1 mg/kg, route intraperitoneal; details: in vivo, read-out: beta t1/2 (converted); summary of the method: as §1
[26] = Cmax in ICR mouse at 5 mg/kg, ip by LC-MS/MS analysis; assay type: ADME, organism-based; parameters: dose 5 mg/kg, route intraperitoneal; details: in vivo; summary of the method: as §2
[27] = Metabolic stability in human liver microsomes assessed as half life during phase 1 and 2 at 0.5 uM by LC-MS/MS analysis in presence of 3 mM NADPH and 5 mM UDPGA; details: read-out: alphat1/2

What does the source list for `COc1cc(C(=O)c2cccc(-c3cc4ccccc4[nH]3)c2)cc(OC)c1OC`?
Tmax [1]: 5 min; Cmax [2]: 4290 ng/mL; AUC(0-inf) [3]: 12600 ng·h/mL; Cmax [4]: 30 ng/mL; Tmax [5]: 30 min; AUC(0-inf) [6]: 148 ng·h/mL; bioavailability [7]: 13%; Tmax [8]: 30 min; AUC(0-inf) [9]: 1070 ng·h/mL; bioavailability [10]: 8%; half-life at 0.5 µM [11]: 37 min; half-life at 0.5 µM [12]: 15 min; half-life at 0.5 µM [13]: 39 min; half-life at 0.5 µM [14]: 11 min; Retention_time [15]: 11.3 min; inhibition in vivo at 10 mg/kg [16]: 68%; inhibition in vivo at 10 mg/kg [17]: 76%; concentration at 30 h [18]: > 71 ng/mL; half-life [19]: 420 min; half-life [20]: 258 min; AUC(0-inf) [21]: 3950 ng·h/mL; Vd [22]: 3.8 L/kg; AUC(0-inf) [23]: 13400 ng·h/mL; clearance [24]: 19 mL/min/kg; half-life [25]: 480 min; Cmax [26]: 1440 ng/mL; half-life at 0.5 µM [27]: 30 min
